Results reported in ChEMBL document CHEMBL6127097, “Structure-Guided Discovery of cis-Hexahydro-pyrido-oxazinones as Reversible, Drug-like Monoacylglycerol Lipase Inhibitors” (J Med Chem, 2024).
In brackets after ≈: the same amount, converted by molar mass.

How the values were obtained:
[1] = Octanol-water partition coefficient, logD of the compound at pH 7.4 incubated for 1.5 hrs by shake flask based LC-UV/MS analysis; assay type: physicochemical; conditions: pH 7.4
Outline: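 CAMDIS shake-flask variant. 10 mM DMSO stock is diluted into 25 mM phosphate pH 7.4 over a 1-octanol-impregnated PVDF membrane and shaken 1.5 h at 21 °C, at two octanol/buffer ratios, in triplicate. Remaining aqueous concentration is read by LC/MS; logD comes from the difference with and without octanol.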

[2] = Aqueous solubility of compound in phosphate buffer at pH 6.5 by HPLC or MS/MS analysis; assay type: physicochemical; conditions: phosphate buffer, read-out: solubility
Outline: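 Lyophilization solubility assay (LYSA) starting from a 10 mM DMSO stock. DMSO was removed by centrifugal vacuum evaporation, then 0.05 M phosphate buffer pH 6.5 was added and samples sonicated. Filtrates were analysed by MS/MS and/or HPLC against a 4- to 7-point calibration curve.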

Monoglyceride lipase = target: T1, Monoglyceride lipase (Homo sapiens, UniProt Q99685); assay: Inhibition of human MAGL using native substrate by Rapidfire MS assay
T1 sequence (Q99685 whole entry): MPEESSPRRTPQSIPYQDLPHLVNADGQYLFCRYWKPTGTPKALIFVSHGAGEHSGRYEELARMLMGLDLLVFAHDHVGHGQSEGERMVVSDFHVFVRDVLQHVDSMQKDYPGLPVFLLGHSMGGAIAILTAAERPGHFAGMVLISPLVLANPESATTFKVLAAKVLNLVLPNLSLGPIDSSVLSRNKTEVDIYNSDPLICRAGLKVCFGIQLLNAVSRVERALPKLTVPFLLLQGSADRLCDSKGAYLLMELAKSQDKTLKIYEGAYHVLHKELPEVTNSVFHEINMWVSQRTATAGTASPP

[3] = Plasma protein binding in human assessed as fraction unbound by equilibrium dialysis based LC-MS/MS method; assay type: ADME, cell-free
Outline: (§1)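 Equilibrium dialysis across a 12–14 kDa cutoff membrane in a Teflon 96-well device. Pooled frozen plasma is adjusted to pH 7.4 and spiked at 1000 nM initial total, against Soerensen buffer pH 7.4. Incubation is 5 h at 37 °C, 5% CO2, with diazepam control in each well. %fu = 100 × buffer/matrix concentration after dialysis; recovery accepted at 80–120%.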

[4] = Free fraction in human plasma incubated for 5 hrs by equilibrium dialysis based LC-MS/MS analysis; assay type: ADME, cell-free; outline: as §1
[5] = AUClast in C57BL/6 mouse at 24 mg/kg, ip measured upto 7 hrs by LC-MS/MS analysis; conditions: in vivo
[6] = Half-life in C57BL/6 mouse at 24 mg/kg, ip measured upto 7 hrs by LC-MS/MS analysis; conditions: in vivo
[7] = Unbound brain to plasma partition coefficient of compound in C57BL/6 mouse at 24 mg/kg, ip measured upto 7 hrs by LC-MS/MS analysis; conditions: read-out: K(p,uu,brain)
[8] = Oral bioavailability in C57BL/6 mouse at 5.1 mg/kg measured upto 7 hrs by LC-MS/MS analysis; conditions: in vivo
[9] = Tmax in C57BL/6 mouse at 5.1 mg/kg, po measured upto 7 hrs by LC-MS/MS analysis; conditions: in vivo
[10] = Cmax in C57BL/6 mouse at 5.1 mg/kg, po measured upto 7 hrs by LC-MS/MS analysis; conditions: in vivo
[11] = Volume of distribution at steady state in C57BL/6 mouse at 1.3 mg/kg, iv measured upto 7 hrs by LC-MS/MS analysis; conditions: in vivo, read-out: Vdss
[12] = Cmax in C57BL/6 mouse at 24 mg/kg, ip measured upto 7 hrs by LC-MS/MS analysis; conditions: in vivo
[13] = Ratio of drug concentration in C57BL/6 mouse brain to plasma at 24 mg/kg, ip measured upto 7 hrs by LC-MS/MS analysis
[14] = Ratio of drug concentration in C57BL/6 mouse CSF to plasma at 24 mg/kg, ip measured upto 7 hrs by LC-MS/MS analysis
[15] = Clearance in C57BL/6 mouse at 1.3 mg/kg, iv measured upto 7 hrs by LC-MS/MS analysis; conditions: in vivo
[16] = AUClast in C57BL/6 mouse at 5.1 mg/kg, po measured upto 7 hrs by LC-MS/MS analysis; conditions: in vivo
[17] = Half-life in C57BL/6 mouse at 1.3 mg/kg, iv measured upto 7 hrs by LC-MS/MS analysis; conditions: in vivo
[18] = Tmax in C57BL/6 mouse at 24 mg/kg, ip measured upto 7 hrs by LC-MS/MS analysis; conditions: in vivo

| logD at 1.5 h [1] | solubility [2] | IC50 (Monoglyceride lipase; read-out: IC50) | IC50 (Monoglyceride lipase; read-out: pIC50 (converted)) | Structure (SMILES) | further results |
| --- | --- | --- | --- | --- | --- |
| 3.2 | 1.1 µg/mL (≈ 3.14 µM) | 75 nM | – | O=C1COc2ccc(C(=O)N3CCC(Cc4ccccc4)CC3)cc2N1 | – |
| 3.3 | 0.8 µg/mL (≈ 2.17 µM) | 62 nM | 57.5 nM | O=C1COc2ccc(C(=O)N3CCC(Cc4ccc(F)cc4)CC3)cc2N1 | – |
| 3.3 | 114 µg/mL (≈ 268 µM) | 2200 nM | – | O=C1CO[C@@H]2CCN(C(=O)N3CCC(Cc4ccc(C(F)(F)F)cc4)CC3)C[C@@H]2N1 | – |
| 3.8 | 2.9 µg/mL (≈ 7.49 µM) | 965 nM | 912 nM | O=C(c1ccc2cn[nH]c2c1)N1CCC(Cc2ccc(C(F)(F)F)cc2)CC1 | – |
| 3.2 | 377 µg/mL (≈ 921 µM) | 569 nM | – | O=C1C[C@H]2CCN(C(=O)N3CCC(Cc4ccc(C(F)(F)F)cc4)CC3)C[C@H]2N1 | – |
| 3.6 | 36 µg/mL (≈ 97.7 µM) | 51 nM | 49 nM | O=C1COc2ccc(C(=O)N3CCC(Cc4cccc(F)c4)CC3)cc2N1 | – |
| 3.6 | 2 µg/mL (≈ 4.88 µM) | 3 nM | – | O=C1COc2ccc(C(=O)N3CCC(c4c[nH]c5ccc(Cl)cc45)CC3)cc2N1 | – |
| 3.8 | 4.1 µg/mL (≈ 9.8 µM) | 32 nM | 28.8 nM | O=C1COc2ccc(C(=O)N3CCC(Cc4ccc(C(F)(F)F)cc4)CC3)cc2N1 | fraction unbound [3]: 0.005; fraction unbound at 5 h [4]: 0.005 |
| 3.7 | 6.9 µg/mL (≈ 15.9 µM) | 2500 nM | 2400 nM | O=C1CSc2ccc(C(=O)N3CCC(Cc4ccc(C(F)(F)F)cc4)CC3)cc2N1 | – |
| 3.8 | 0.3 µg/mL (≈ 0.732 µM) | 21 nM | – | O=C1COc2ccc(C(=O)N3CCC(c4c[nH]c5cc(Cl)ccc45)CC3)cc2N1 | – |
| 3.8 | < 0.1 µg/mL | 1 nM | – | O=C1COc2ccc(C(=O)N3CCC(C(c4ccc(F)cc4)c4ccc(F)cc4)CC3)cc2N1 | – |
| 3.2 | 225 µg/mL (≈ 529 µM) | 65 nM | – | O=C1CO[C@H]2CCN(C(=O)N3CCC(Cc4ccc(C(F)(F)F)cc4)CC3)C[C@H]2N1 (racemic) | AUC(0-t) at 7 h [5]: 62100 ng·h/mL; half-life [6]: 174 min; Kp uu at 7 h [7]: 0.35; bioavailability [8]: 127%; Tmax [9]: 2.7 h; Cmax [10]: 896 ng/mL; Vd [11]: 3 L/kg; Cmax [12]: 12200 ng/mL; Kp at 7 h [13]: 1.7; Kp at 7 h [14]: 0.016; clearance [15]: 23 mL/min/kg; AUC(0-t) at 7 h [16]: 4560 ng·h/mL; half-life [17]: 90 min; Tmax [18]: 1.5 h |
| 2.9 | 37 µg/mL (≈ 98.6 µM) | 37 nM | – | O=C1COc2ccc(C(=O)N3CCC(c4c[nH]c5ccccc45)CC3)cc2N1 | – |
| 3.2 | 78 µg/mL (≈ 183 µM) | 370 nM | 347 nM | O=C1CO[C@H]2CCN(C(=O)N3CCC(Cc4ccc(C(F)(F)F)cc4)CC3)C[C@@H]2N1 (racemic) | – |
| 3.8 | < 0.1 µg/mL | 1 nM | 0.437 nM | O=C1COc2ccc(C(=O)N3CCC(C(c4ccccc4)c4ccccc4)CC3)cc2N1 | – |
| 3.9 | 15 µg/mL (≈ 35.8 µM) | 46 nM | 44.7 nM | O=C1COc2ccc(C(=O)N3CCC(Cc4cccc(C(F)(F)F)c4)CC3)cc2N1 | – |
